Mdm2 ligase inh – MDM2-luciferase reporter signal enhancers, primary screen, MDM2 E3 ligase inhibitor project, cell-based, luminescence, 1536-well | E3 ubiquitin-protein ligase Mdm2 (Homo sapiens), Q00987 | cell-based MDM2 ubiquitination luciferase reporter, 2 h; 0 = plate control, 100 = twice control, blank-subtracted | signal enhancement, % at 5 µM | 210,000 tested, 0.11% active | AID 1230, 2008;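 active = signal enhancement of 30% or more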;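 also: luminescence tracks abundance of the self-degrading MDM2-luciferase fusion protein; higher signal means inhibition of MDM2 E3 ligase activity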
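Assay system: stable mammalian line carrying autodegrading MDM2–luciferase fusion reporter; amount: 2000 cells seeded into each well; buffer or medium: DMEM; benchmarks: plate control and blank wells; signal: luciferase luminescence; timing: 2 h compound exposure at 37 °C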
UPR XBP1 act – activators of adaptive XBP1 UPR arm, primary screen, cell-based, CHO-XBP1 luciferase reporter, luminescence, uHTS | IRE1-XBP1 UPR activation; percent of tunicamycin response, DMSO as zero | activation, % at 20 µM | 330,000 tested, 0.33% active;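 active = versus positive control, 20 µM dose yields 30% or more activation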;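 also: 100% = tunicamycin at 10 µg/mL and 0% = DMSO only wells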
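Material: CHO-XBP1 cells stably carrying IRE1-XBP1-driven luciferase reporter | Medium: F12 with 10% serum | Compound dosing: 20 µM single concentration, DMSO 1% | Incubation: Overnight seeding at 37 °C, 6 h compound treatment at 37 °C | Detection: Steady-Glo luminescence read | Read-out basis: % activation of reporter signal versus tunicamycin and DMSO controls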
B2AR ag – beta2AR agonists driving receptor internalization, primary screen, cell-based, FAP fluorogen, flow cytometry. 340,000 tested, 0.43% active. Beta-2 adrenergic receptor (Homo sapiens), P07550. Am2.2-beta2AR cells. response, % (concentration not given with the values);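 active = response above a set limit, near 3 SD of response in nonfluorescent compounds, cut at about 42% in these data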
Target sequence (P07550 whole entry, looked up): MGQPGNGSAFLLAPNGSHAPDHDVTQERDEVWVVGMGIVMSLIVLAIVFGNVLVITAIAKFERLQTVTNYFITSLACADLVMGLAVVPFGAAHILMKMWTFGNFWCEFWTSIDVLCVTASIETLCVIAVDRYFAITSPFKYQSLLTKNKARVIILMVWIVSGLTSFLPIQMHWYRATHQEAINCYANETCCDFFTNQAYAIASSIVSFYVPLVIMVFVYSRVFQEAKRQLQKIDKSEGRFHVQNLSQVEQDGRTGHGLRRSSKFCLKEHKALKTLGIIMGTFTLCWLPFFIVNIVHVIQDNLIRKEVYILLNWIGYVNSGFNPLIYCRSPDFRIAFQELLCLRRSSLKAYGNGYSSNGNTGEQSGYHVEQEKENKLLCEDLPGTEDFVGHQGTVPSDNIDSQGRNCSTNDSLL
UPR CHOP act – activators of apoptotic CHOP UPR arm, primary screen, cell-based, CHO-CHOP luciferase reporter, luminescence, uHTS; UPR activation; percent of tunicamycin response over DMSO baseline; activation, % at 10 µM; 330,000 tested, 0.34% active; AID 449763, 2010;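 active = at 10 µM dose, activation of 40% or more, normalized to positive control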;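 also: 100% = tunicamycin at 10 µg/mL and 0% = DMSO alone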
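Assay system: CHO cells with stable CHOP pathway luciferase reporter; Buffer or medium: F12 plus 10% serum; Times: 16-18 h cell attachment, then 6 h compound exposure, 37 °C; Signal: luciferase luminescence; Read-out basis: percent activation relative to tunicamycin control; Control set: tunicamycin high control, DMSO low control.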
Mdm2-MdmX inh – inhibitors of human Mdm2-MdmX association, primary screen, cell-based, luminescence, split luciferase, SaOS-2, uHTS; Protein Mdm4 (Homo sapiens) + E3 ubiquitin-protein ligase Mdm2 (Homo sapiens), …; 330,000 tested, 3% active; AID 485346, 2010; inhibition, % at 8 µM; SaOS-2 split-luciferase Mdm2/MdmX complementation;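 active = inhibition of at least 50% at 8 µM in the primary screen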
Dynein cargo inh – inhibitors of GR-EGFP nuclear translocation, primary screen, dynein cargo transport inhibitor project, imaging, high-content, 3617.4 mouse cells; test concentration mostly 20 µM; stimulated with dexamethasone, 1 µM; active compounds read low; z-score, hits read low; 220,000 tested, 0.47% active;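 active = plate z-score of nuclear minus cytoplasmic receptor signal below a set negative limit, without overly bright fluorescence or cell loss, cut at about -3.5 in these data, passing the limit was not always enough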;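 also: z-score of nuclear minus cytoplasmic ring GR-EGFP intensity difference per well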
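medium = tetracycline-free induction medium containing charcoal-stripped FBS | also added = 1.0 µM final dexamethasone stimulus | schedule = 48 h induction, 1 h compound, 30 min dex at 37 °C | technique = fixed, Hoechst-stained cells imaged at 10x for EGFP | measure = GR-EGFP nuclear translocation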
Mdm2 MdmX conf – Mdm2-MdmX complex disruptors, retested hits, confirmation, luminescence, single concentration. shares compounds with Mdm2-MdmX inh. Mdm2-MdmX binding, luminescent assay. inhibition, % at 8 µM. 10,000 tested, 55% active. AID 489028, 2010; in the data active = inhibition above about 40%
Full FLuc ctr – full-length luciferase signal inhibition, confirmation, counter-screen for Mdm2/MdmX interaction inhibitor project, cell-based, single concentration, SaOS-2; shares compounds with Mdm2-MdmX inh; SaOS-2 full-length luciferase counterscreen, luminescence; inhibition, % at 8 µM; 6,200 tested, 77% active; AID 504607, 2011;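 active = mean inhibition at 8 µM reaching about 37%, which flags the compound as non-specific, limit read from the data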;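 also: p53-null SaOS-2 cells with luciferase driven by a doxycycline-inducible promoter; compound on cells about two nights before reading with doxycycline added after day one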
Starred values were filed as active, the others as inactive; x = no result shown. Rows were chosen to be rich in hits. Some 3.7% of all compounds tested hit in one or more screens of this group.

SMILES	Mdm2 ligase inh	UPR XBP1 act	B2AR ag	UPR CHOP act	Mdm2-MdmX inh	Dynein cargo inh	Mdm2 MdmX conf	Full FLuc ctr
Cc1ccc2nc(NC(=O)C3CCCN(S(=O)(=O)c4cccc5nsnc45)C3)sc2c1 (centres undefined)	x	0	4	4	38	-0.39	x	x
Cc1cccc(OCC(O)Cn2c(=N)n(Cc3ccccc3)c3ccccc32)c1 (centres undefined)	-12	3	8	2	88*	-0.25	64*	64*
CCOCCCn1c(SCc2ccccc2)nnc1-c1ccncc1	x	-3	10	1	4	x	x	x
CCOC(=O)C1=C(NC(=S)NC(=O)c2ccccc2)c2ccccc2CC1(C)CC (centres undefined)	-5	0	22	5	77*	3.3	66*	53*
O=C(Nc1ccc(-c2ccccc2)cc1)c1ccccc1	x	-4	0	0	24	x	x	x
COc1ccc(NC(=O)C(=O)NCCC2CCCCN2S(=O)(=O)c2ccccc2)cc1 (centres undefined)	x	-3	-15	0	55*	x	79*	56*
C/C(=N\NC(N)=S)c1ccccc1	5	-2	-7	-1	-24	-0.68	x	x
C/C(=N\Nc1nc(-c2ccccn2)nc2ccccc12)c1ccc(F)cc1	x	-4	10	12	75*	-0.6	38	34
Cc1nc(C)c(-c2csc(Nc3ccc(N)cc3)n2)s1	x	4	6	26	-2	x	x	x
Nc1c2c(nc3ccccc13)CCCC2	x	-5	-4	0	3	-1.7	x	x
C=C(C)COc1ccc(-c2[nH]ncc2-c2ccc(OC)cc2)c(O)c1	-9	0	-4	-2	63*	0.97	65*	29
COC(=O)c1cc(S(=O)(=O)NCc2ccc3c(c2)OCO3)cn1C	x	-4	-3	-2	27	x	x	x
Cc1ccc(N(CC(=O)NCc2ccc(F)cc2)S(=O)(=O)c2c(C)nn(C)c2C)cc1	x	-5	4	0	64*	x	63*	63*
O=Nc1c(O)n(Cc2ccc(Cl)cc2)c2ccccc12	-10	0	-4	0	51*	-1.2	34	x
Cc1cccc(N2CCN(C(=O)c3cc(S(=O)(=O)N4CCOCC4)cn3C)CC2)c1C	x	-3	5	1	28	x	x	x
Cc1cc(C(=O)CN2C(=O)c3ccccc3S2(=O)=O)c(C)n1CC1CCCO1 (centres undefined)	-83	-4	-5	-7	54*	0.67	37	9
C#CCOCCOCCOCCNc1nc(N2CCN(C(=O)CCCCCCCCCCNC(=O)[C@H](CO)n3cc(CCCSC)nn3)CC2)nc(N2CCN(C(=O)CCCCCCCCCCNC(=O)[C@H](CCCCN)n3cc(C[C@@H](C)CC)nn3)CC2)n1	x	17	x	14	100*	x	57*	27
Cc1nc2c(-c3ccc(Cl)cc3)cnn2c(N)c1-c1ccc(F)cc1	x	-5	3	-3	88*	x	85*	105*
COc1ccc(O)c(/C=N/NC(=O)c2cccc(N3CCCC3=O)c2)c1	x	0	5	1	55*	x	57*	56*
O=C(NCc1ccccc1)C(c1cccnc1)N(C(=O)c1csnn1)c1ccccc1 (centres undefined)	x	-5	11	1	13	x	x	x
COc1ccc(CCNC(=O)CSc2nc3[nH]ncc3c(=O)n2-c2ccc(C)c(Cl)c2)cc1OC	-13	x	6	x	x	0.49	x	x
Cc1cccc(N2CCN(S(=O)(=O)c3cccc4nonc34)CC2)c1C	-10	-1	10	-2	18	-0.69	x	x
Cc1cc(C)cc(NC(=O)[C@H](Cc2c[nH]c3ccccc23)NC(=O)[C@@H]2Cc3ccccc3CN2)c1	x	24	4	-1	60*	x	15	x
COc1cc(NC(=O)COc2ccc3c(C)cc(=O)oc3c2C)cc(OC)c1OC	x	-2	11	-1	21	x	x	x
COc1ccc2ncn(-c3ccccc3)c2c1	-12	1	-9	-1	63*	0.18	50*	42*
SMILES	Mdm2 ligase inh	UPR XBP1 act	B2AR ag	UPR CHOP act	Mdm2-MdmX inh	Dynein cargo inh	Mdm2 MdmX conf	Full FLuc ctr
O=C(Nc1cccnc1)c1cn(-c2ccccc2)nc1-c1cccs1	-11	1	-17	4	14	-0.68	x	x
CN(C)Cc1c(C(C)(C)O)[nH]c2ccc(C(F)(F)F)cc12	x	0	-7	6	16	x	x	x
CCN(CC)c1nc(Nc2ccccc2)nc(Oc2ccc(=O)n(C)n2)n1	-12	4	3	1	64*	0.28	28	x
Cc1ccc(NC(=O)NNC(=O)Cn2nc(-c3ccccc3)c(-c3ccccc3)c(C#N)c2=O)cc1	-14	2	6	2	53*	-0.46	57*	92*
COc1ccccc1N(C)S(=O)(=O)c1ccc(C)c(C(=O)Nc2nccs2)c1	x	0	2	0	-5	x	x	x
CC(C)(C)c1ccc(-c2nnc3sc(-c4ccccn4)nn23)cc1	-46	-5	-3	-5	66*	0.25	65*	30
COC(=O)[C@@]12CCCN1[C@H](c1ccc(-c3ccc(Cl)c(Cl)c3)cc1)[C@H]1C(=O)N(C)C(=O)[C@H]12	x	-3	11	-1	31	x	x	x
O=C(Nc1cccc(NC(=O)c2cccc([N+](=O)[O-])c2)n1)c1cccc([N+](=O)[O-])c1	x	-2	-3	1	22	x	x	x
Cc1ccc(C)c(C(=O)CN2C(=O)c3ccccc3S2(=O)=O)c1	-26	-3	5	-1	68*	-0.21	60*	100*
O=C(O/N=C(\c1ccccc1)c1ccncc1)c1ccccc1Cl	-12	-3	-7	0	1	1.7	x	x
C/C(=N\NC(=O)c1c(Br)c(C)nn1C)c1ccc(NC(=O)C(C)Oc2ccc(Cl)cc2C)cc1 (centres undefined)	-74	-2	-1	2	62*	0.54	9	x
O=C(/C=C/c1ccc(OCCCF)cc1)Nc1ccnc(-c2ccncc2)n1	-4	-6	-3	-4	62*	0.75	24	x
